According to paper PMC5903480 (Drug Design, Development and Therapy, 2018):
Each block holds one molecule with its values, some of them ahead of it.

Tests used:
LDL-C [1] = settings: ezetimibe administered with atorvastatin; cited from earlier work
[2] = Steady-state plasma pharmacokinetics of free and total ezetimibe; format: in vivo, human
In short: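 Ezetimibe 10 mg was given orally once daily for 10 days, alone or with rosuvastatin 20 mg, fasted, in a crossover. EDTA plasma was sampled 0–72 h after the day-10 dose. LC-MS/MS (ezetimibe-d4 internal standard) measured free and total (free plus glucuronide) ezetimibe; LLOQ was 0.2 and 0.5 ng/mL. Analysis was non-compartmental on actual times, with t1/2 as ln(2)/λz. Log-transformed Cmax,ss and AUCτ,ss were compared by ANOVA as geometric mean ratios with 90% CI.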

[3] = Tolerability: adverse events in healthy male volunteers; format: in vivo, human; settings: multiple oral doses over 10 days, healthy male subjects
In short: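 Healthy Korean men took the single or combined drugs once daily for 10 days in a 3-period crossover. Monitoring ran throughout and covered vital signs, 12-lead ECG, hematology, blood chemistry, urinalysis and physical examinations. AEs were recorded by symptom, duration, intensity, drug relationship, outcome and seriousness. Counts are subjects (events); frequencies were compared by Fisher's exact test.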

LDL-C [4] = settings: volunteers with hypercholesterolemia, n=8 per group, ezetimibe 10 mg; cited from earlier work
plasma cholesterol = settings: in humans; cited from earlier work
[5] = healthy subjects, 7 day-dosing, coadministration with rosuvastatin; cited from earlier work
[6] = single-dose 20 mg ezetimibe; cited from earlier work
cholesterol absorption = settings: rat model; cited from earlier work

- amount of free ezetimibe in the body ([2]; relative to conjugate/total ezetimibe): < 8%
- 90% CI of geometric mean ratio for Cmax,ss of free ezetimibe ([2]; single versus combination treatment, exception to 0.80–1.25): 1.038–1.346
Structure (SMILES): O=C1[C@H](CC[C@H](O)c2ccc(F)cc2)[C@@H](c2ccc(O)cc2)N1c1ccc(F)cc1 [Ezetimibe]
- additional reductions in LDL-C levels (LDL-C [1]): 12%–19%
- tolerability [3]: well tolerated
- subjects achieving a 35%–50% reduction of LDL-C (LDL-C [4]): 1 of 8
- reduction of plasma cholesterol (plasma cholesterol): 15%–20%
- 90% CI of AUCmax,ss ratio of free ezetimibe on coadministration [5]: 1.094–1.341
- 90% CI of Cmax,ss ratio of free ezetimibe on coadministration [5]: 0.994–1.285
- AEs and physical examinations [6]: no AEs or clinically significant changes
- Cmax,ss of free ezetimibe [6]: 5.2 ng/mL

Structure (SMILES): CC(C)c1nc(N(C)S(C)(=O)=O)nc(-c2ccc(F)cc2)c1/C=C/[C@@H](O)C[C@@H](O)CC(=O)O [Rosuvastatin]
- tolerability [3]: well tolerated

Structure (SMILES): O=C(O)[C@H]1O[C@@H](Oc2ccc([C@@H]3[C@@H](CC[C@H](O)c4ccc(F)cc4)C(=O)N3c3ccc(F)cc3)cc2)[C@H](O)[C@@H](O)[C@@H]1O [ezetimibe glucuronide]
- cholesterol absorption inhibiting activity (relative potency) (cholesterol absorption): more potent than ezetimibe
